Assays:
[1] = molecular target: T1, Bile acid receptor (Homo sapiens) (UniProt Q96RI1); experiment: Agonist activity at FXR in human HepG2 cells assessed as induction of OSTalpha mrNA expression at 0.3 uM by quantitative PCR method; type: cell-based
T1 sequence (whole entry): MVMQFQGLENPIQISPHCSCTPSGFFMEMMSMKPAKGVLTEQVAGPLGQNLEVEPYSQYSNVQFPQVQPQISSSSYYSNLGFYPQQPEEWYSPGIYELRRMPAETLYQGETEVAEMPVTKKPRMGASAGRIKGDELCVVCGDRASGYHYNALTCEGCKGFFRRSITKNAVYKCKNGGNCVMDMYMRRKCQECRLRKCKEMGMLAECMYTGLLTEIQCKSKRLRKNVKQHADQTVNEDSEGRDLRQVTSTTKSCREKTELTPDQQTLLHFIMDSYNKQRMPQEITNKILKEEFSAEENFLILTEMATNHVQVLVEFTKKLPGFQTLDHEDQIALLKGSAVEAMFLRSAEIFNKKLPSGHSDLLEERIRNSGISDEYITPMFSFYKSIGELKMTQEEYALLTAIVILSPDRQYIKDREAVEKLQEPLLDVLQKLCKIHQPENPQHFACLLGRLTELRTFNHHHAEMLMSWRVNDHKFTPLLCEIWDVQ
How it was run: (§1)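 HepG2 cells were seeded at 2 × 10⁶ per well. After 24 h they were switched to MEM with 1% charcoal-stripped FCS, and 24 h later dosed with compound (0.1, 0.3, 1, 3, 10 μM; 0.1% DMSO final) for 24 h. Total RNA was reverse transcribed and analysed by qPCR, GAPDH-normalized, ΔΔCt method. Samples were run in duplicate in ≥4 independent experiments.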

[2] = molecular target: T2, Peroxisome proliferator-activated receptor gamma (Homo sapiens, UniProt P37231); experiment: (§2) Activity at GAL4-tagged PPARgamma (unknown origin) expressed in COS7 cells assessed as receptor transactivation by luciferase reporter gene assay; type: cell-based, COS-7
T2 sequence (P37231 whole entry): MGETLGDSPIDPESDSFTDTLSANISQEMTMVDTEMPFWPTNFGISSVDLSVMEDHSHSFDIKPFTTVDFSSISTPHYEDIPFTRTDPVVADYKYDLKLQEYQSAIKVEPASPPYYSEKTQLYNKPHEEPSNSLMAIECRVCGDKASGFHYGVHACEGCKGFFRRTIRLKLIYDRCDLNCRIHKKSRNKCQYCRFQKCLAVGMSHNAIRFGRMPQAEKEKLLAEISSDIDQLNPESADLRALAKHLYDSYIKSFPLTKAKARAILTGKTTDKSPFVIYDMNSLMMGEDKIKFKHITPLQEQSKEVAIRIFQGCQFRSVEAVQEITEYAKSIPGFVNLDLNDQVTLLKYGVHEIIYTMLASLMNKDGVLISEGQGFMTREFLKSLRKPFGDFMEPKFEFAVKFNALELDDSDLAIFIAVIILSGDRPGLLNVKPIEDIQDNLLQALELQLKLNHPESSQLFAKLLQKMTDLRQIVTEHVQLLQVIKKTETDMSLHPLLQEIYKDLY
How it was run: (§3)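 Each PPAR subtype was tested as a Gal4 fusion carrying the human hinge region and LBD (cDNA from human monocytes) in transiently transfected COS-7 cells (Lipofectamine LTX), with a pFR-Luc reporter and pRL-SV40 for normalization. Compound in 0.1% DMSO was added 5 h post-transfection and incubated overnight. Firefly/renilla RLU was scaled to 1 μM GW7647 (α), L165,041 (δ) or pioglitazone (γ).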

[3] = molecular target: T3, Peroxisome proliferator-activated receptor gamma (Homo sapiens) (UniProt P37231); experiment: as §2; type: cell-based; details: COS-7; how it was run: as §3
T3 sequence (whole entry): T2 sequence (P37231 whole entry)

[4] = molecular target: T1, Bile acid receptor (Homo sapiens); experiment: Agonist activity at FXR in human HepG2 cells assessed as induction of CYP7A1 mrNA expression at 0.3 uM by quantitative PCR method; type: cell-based; how it was run: as §1
[5] = molecular target: T1, Bile acid receptor (Homo sapiens); experiment: Agonist activity at FXR in human HepG2 cells assessed as induction of SHP mrNA expression at 0.3 uM by quantitative PCR method; type: cell-based; how it was run: as §1
[6] = molecular target: T1, Bile acid receptor (Homo sapiens); experiment: Agonist activity at FXR in human HepG2 cells assessed as induction of CYP7A1 mrNA expression at 10 uM by quantitative PCR method; type: cell-based; how it was run: as §1
[7] = molecular target: T1, Bile acid receptor (Homo sapiens); experiment: Agonist activity at FXR in human HepG2 cells assessed as induction of IBABP mrNA expression at 0.1 uM by quantitative PCR method; type: cell-based
[8] = molecular target: T1, Bile acid receptor (Homo sapiens); experiment: Agonist activity at FXR in human HepG2 cells assessed as induction of BSEP mrNA expression at 10 uM by quantitative PCR method; type: cell-based; how it was run: as §1
[9] = molecular target: T1, Bile acid receptor (Homo sapiens); experiment: Agonist activity at FXR in human HepG2 cells assessed as induction of IBABP mrNA expression at 0.3 uM by quantitative PCR method; type: cell-based
[10] = molecular target: T1, Bile acid receptor (Homo sapiens); experiment: Agonist activity at FXR in human HepG2 cells assessed as induction of OSTalpha mrNA expression at 1 uM by quantitative PCR method; type: cell-based; how it was run: as §1
Homo sapiens [11] = species: Homo sapiens; experiment: Selectivity index, ratio of EC50 for human TGR5 to EC50 for human FXR
[12] = molecular target: T4, Peroxisome proliferator-activated receptor alpha (Homo sapiens, UniProt Q07869); experiment: Activity at GAL4-tagged PPARalpha (unknown origin) expressed in COS7 cells assessed as receptor transactivation by luciferase reporter gene assay; type: cell-based, COS-7; how it was run: as §3
T4 sequence (Q07869 whole entry): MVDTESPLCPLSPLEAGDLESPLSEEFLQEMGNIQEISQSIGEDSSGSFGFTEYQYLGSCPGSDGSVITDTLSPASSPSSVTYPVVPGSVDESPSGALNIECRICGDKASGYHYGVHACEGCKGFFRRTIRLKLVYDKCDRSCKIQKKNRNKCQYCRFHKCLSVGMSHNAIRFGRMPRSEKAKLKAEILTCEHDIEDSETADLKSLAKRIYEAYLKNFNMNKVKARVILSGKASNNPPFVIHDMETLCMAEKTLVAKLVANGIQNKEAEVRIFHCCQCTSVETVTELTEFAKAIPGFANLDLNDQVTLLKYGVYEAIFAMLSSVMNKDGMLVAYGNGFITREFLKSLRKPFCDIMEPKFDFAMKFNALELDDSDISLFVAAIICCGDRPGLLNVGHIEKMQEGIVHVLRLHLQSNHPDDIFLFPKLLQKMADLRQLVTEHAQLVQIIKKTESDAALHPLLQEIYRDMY

[13] = molecular target: T1, Bile acid receptor (Homo sapiens); experiment: Agonist activity at FXR in human HepG2 cells assessed as induction of SHP mrNA expression at 10 uM by quantitative PCR method; type: cell-based; how it was run: as §1
[14] = molecular target: T1, Bile acid receptor (Homo sapiens); experiment: Agonist activity at FXR in human HepG2 cells assessed as induction of SHP mrNA expression at 1 uM by quantitative PCR method; type: cell-based; how it was run: as §1
Homo sapiens [15] = species: Homo sapiens; experiment: Selectivity index, ratio of EC50 for GAL4-tagged PPARdelta (unknown origin) to EC50 for human FXR

COc1ccc(C(=O)Nc2cccc(C(=O)O)c2)c(NC(=O)c2ccc(C(C)(C)C)cc2)c1
Activity [1]: 198%
EC50 [2]: 2990 nM
Emax [3]: 81%
Activity [4]: 59%
Activity [5]: 247%
Activity [6]: 57%
Activity [7]: 188%
Activity [8]: 308%
Activity [9]: 145%
Activity [10]: 140%
Ratio EC50 (Homo sapiens [11]): > 1000
EC50 [12]: > 10000 nM
Activity [13]: 214%
Activity [14]: 181%
Ratio EC50 (Homo sapiens [15]): > 1000

— ChEMBL document CHEMBL3351394 (J Med Chem, 2014)
